Assay outcomes (PubChem)
TRPC4 potent – allosterically enhances the mouse TRPC4 cation channel. Q9QUQ5. HEK293 TRPC4beta/mu-opioid, DAMGO EC20, Fluo-4 Ca2+ flux; hits give high values. B-score at 10 µM. 0.42% of 310,000 active. AID 2227;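 active = B-score of calcium response area above 5 SD of library B-scores, with initial fluorescence ratio within 5 SD of library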;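 note: B-score of integrated fluorescence ratio over time as area under calcium response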
Kir21 block – inhibitors of mouse Kir2.1 inward-rectifier potassium channel. P35561. HEK293-Kir2.1, FluxOR thallium flux fluorescence; hits give low values. B-score at 10 µM. 0.85% of 310,000 active. AID 1672;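 active = fluorescence ratio B-score at or below minus 3 SD of library scores, with starting-brightness B-score within 2 SD, cut at about -4.2 in these data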;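 note: channel flux triggered by added potassium and thallium sulfate stimulus; B-score of peak minus minimum fluorescence over baseline after thallium stimulus; more negative B-score means stronger Kir2.1 block with less thallium influx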
Target sequence (P35561 whole entry, looked up): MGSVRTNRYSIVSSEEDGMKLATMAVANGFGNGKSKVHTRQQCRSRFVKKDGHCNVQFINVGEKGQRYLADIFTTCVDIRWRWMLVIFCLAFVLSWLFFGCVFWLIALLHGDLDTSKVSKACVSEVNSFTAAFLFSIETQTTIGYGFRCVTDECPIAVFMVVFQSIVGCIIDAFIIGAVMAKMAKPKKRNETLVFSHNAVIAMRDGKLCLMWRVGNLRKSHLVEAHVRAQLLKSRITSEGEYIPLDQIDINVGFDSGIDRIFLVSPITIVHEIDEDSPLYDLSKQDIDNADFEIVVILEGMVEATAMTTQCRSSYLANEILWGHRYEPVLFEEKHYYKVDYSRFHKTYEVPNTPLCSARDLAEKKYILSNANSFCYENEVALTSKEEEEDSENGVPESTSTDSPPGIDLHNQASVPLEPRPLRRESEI
TRPC4 block – inhibitors of mouse TRPC4 channel | 0.39% of 300,000 active | B-score at 10 µM | HEK293 TRPC4beta/mu-opioid, DAMGO-evoked Fluo4 calcium flux; hits give low values;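 active = B-score over 3 SD under the library average, no early fluorescence shift, positive overall ratio signal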
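Assay system: HEK293 cells with stable TRPC4beta plus mu-opioid receptor expression. Dosing: single dose. Measured by: Fluo4 Ca2+ flux fluorescence. Also added: DAMGO in two steps, submaximal then maximal. Read-out: B score from integrated Fluo4 fluorescence ratio.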
TRPC6 inhibitor – blocks the mouse TRPC6 cation channel. Q61143. HEK293-TRPC6, membrane potential dye, ACh-evoked depolarization; hits give low values. B-score at 10 µM. 1.1% of 310,000 active. AID 2553;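 active = B-score under library mean minus 3 SD, initial fluorescence not abnormally high, positive integrated signal ratio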;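 note: B-score derived from integrated fluorescence ratio over the kinetic read; more negative B-score means stronger inhibition of depolarization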
TRPC4 act – TRPC4 (mouse) channel activation; B-score at 10 µM; 0.49% of 310,000 active; AID 2237; HEK293 TRPC4beta/mu-opioid, Fluo4 calcium fluorescence; hits give high values;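 active = B-score above 5 SD of library B-scores, and initial fluorescence ratio not above library mean plus 5 SD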;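 note: positive B-score marks a calcium rise read as TRPC4 activation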
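Assay system: HEK293 stable line with TRPC4beta plus mu-opioid receptor; schedule: 45 min room-temperature Fluo4 loading, 110 s read; technique: kinetic Fluo4 calcium fluorescence; evaluation: integrated baseline-normalised fluorescence ratio, converted to per-well B score; controls: buffer (low) and maximal DAMGO (high)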
TRPC6 act – activators of mouse TRPC6 channel; Q61143; HEK293-TRPC6 membrane potential dye fluorescence; hits give high values; B-score at 10 µM; 0.13% of 310,000 active; AID 2550;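 active = B-score of the integrated fluorescence ratio above library mean plus 3 SD, and starting fluorescence ratio within library mean plus 5 SD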;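 note: higher score means more depolarization so channel activation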
TRPC4 spec 2 – second check of whether TRPC6 inhibitors also affect mouse TRPC4. shares compounds with TRPC6 inhibitor. HEK293 TRPC4/MOR, membrane potential dye fluorescence; channel activated by saturating DAMGO dose. inhibition, % at 10 µM. 42% of 920 active. AID 2776;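 active = compounds whose fluorescence signal differed from control wells by over 3 SD, either direction, in both duplicate plates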
TRPC4 spec – tests whether TRPC6 inhibitors also affect mouse TRPC4; activity change, negative = inhibition, % at 10 µM; HEK293 TRPC4/mu-opioid, membrane potential fluorescence; 61% of 920 active; shares compounds with TRPC6 inhibitor;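 active = rise or fall in signal beyond 3 SD of buffer-only wells in both replicate plates, either sign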;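 note: integrated kinetic ratio of fluorescence range over baseline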
HEK293 MPD ctr 2-1 – second counter-screen for TRPC6 inhibitors: parental HEK293 cells; shares compounds with TRPC6 inhibitor; parental HEK293 membrane potential dye fluorescence; maximal acetylcholine challenge after compound addition; 31% of 920 active; signal change vs control, % at 10 µM;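 active = membrane potential signal moving either way by over 3 SD of the maximum-effect control, in both duplicate plates, meaning non-specific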
HEK293 MPD ctr-1 – checks TRPC6 inhibitor effects in parental HEK293 cells; 60% of 920 active; parental HEK293 membrane potential dye fluorescence; membrane potential signal change, % at 10 µM; shares compounds with TRPC6 inhibitor;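 active = membrane potential signal shifting up or down by more than 3 SD of buffer-only wells, on both duplicate plates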
HEK293 MPD ctr-2 – counter-screen for TRPC6 modulators: effect in parental HEK293 cells. shares compounds with TRPC6 inhibitor. membrane potential dye fluorescence. membrane potential signal change, % at 10 µM. 51% of 2,400 active;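 active = membrane potential signal moves up or down beyond 5 SD from buffer-only wells, on both duplicate plates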
HEK293 MPD ctr 2-2 – second check of TRPC6 modulator effects in parental HEK293 cells | 14% of 2,400 active | membrane potential dye fluorescence; after compound, maximal acetylcholine stimulation | shares compounds with TRPC6 inhibitor | inhibition, % at 10 µM | AID 488926;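 active = membrane potential signal drops by more than 5 SD from the mean control signal, in both duplicate plates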;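 note: plate controls were acetylcholine ECmax control wells for no effect and buffer only wells for full effect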
TRPC4 ctr mod – tests whether TRPC6 modulators also affect mouse TRPC4 | HEK293 TRPC4/mu-opioid, membrane potential fluorescence | 69% of 2,400 active | percent change from control (negative = decrease, positive = increase), % at 10 µM | shares compounds with TRPC6 inhibitor;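 active = membrane potential signal moved up or down beyond 5 SD of buffer control wells, in both duplicate plates, actives on both sides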;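 note: plate controls were assay buffer wells for no effect and DAMGO maximal-effect wells for full effect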
TRPC4 ctr inh 2 – second check of whether TRPC6 modulators also affect mouse TRPC4 | AID 488928 | inhibition, % at 10 µM | 55% of 2,400 active | shares compounds with TRPC6 inhibitor | HEK293 TRPC4/mu-opioid, membrane potential dye fluorescence; stimulated with maximal-effect DAMGO;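 active = drop in membrane potential signal beyond 5 SD of the control wells in both duplicate plates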;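 note: TRPC4 counter screen for TRPC6 hits run under conditions tuned for TRPC6 not TRPC4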
TRPC6 inh conf – mouse TRPC6 inhibitor confirmation; shares compounds with TRPC6 inhibitor; HEK293-TRPC6, membrane potential dye, ACh-evoked depolarization; inhibition, % at 10 µM; 43% of 3,300 active;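 active = fluorescence ratio falls more than 5 SD below the full-stimulation control mean, in both duplicate runs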;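 note: integrated fluorescence ratio of peak minus minimum over baseline after agonist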
TRPC6 act conf – confirmation of mouse TRPC6 activators | shares compounds with TRPC6 inhibitor | HEK293-TRPC6 membrane potential dye fluorescence, FDSS | activation, % at 10 µM | 11% of 2,800 active | AID 488961;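 active = ratio signal rise beyond 5 SD above unstimulated control wells' mean, seen in both duplicate runs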;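 note: plate controls were buffer EC0 wells for no effect and acetylcholine ECmax response for full effect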
* hit, by the source's call; ! = not active in a repeat. An excerpt weighted towards active compounds, which were near 2.9% of everything screened.

COCCCC/C(=N\OCCN)c1ccc(C(F)(F)F)cc1 was read as TRPC4 potent inactive, Kir21 block -3.83, TRPC4 block inactive, TRPC6 inhibitor -5.02*!, TRPC4 act inactive, TRPC6 act inactive, HEK293 MPD ctr-2 inactive, HEK293 MPD ctr 2-2 inactive, TRPC4 ctr mod 12.5%*, TRPC4 ctr inh 2 48.0%*, TRPC6 inh conf 43.0%* and TRPC6 act conf inactive.
`C(#Cc1ccccc1)C[N+]1(CC#Cc2ccccc2)CCCCC1` gave TRPC4 potent inactive, Kir21 block -0.76, TRPC4 block inactive, TRPC6 inhibitor -9.06*, TRPC4 act inactive, TRPC6 act inactive, TRPC4 spec 2 inactive, TRPC4 spec -0.2%*, HEK293 MPD ctr 2-1 inactive, HEK293 MPD ctr-1 0.7%*, TRPC6 inh conf 65.7%* and TRPC6 act conf inactive.
CCCn1cc(CN2CCCC(C(=O)c3ccc4c(c3)OCO4)C2)c(C)n1 (stereo unspecified) was read as TRPC4 potent inactive, Kir21 block -0.01, TRPC4 block inactive, TRPC6 inhibitor inactive, TRPC4 act inactive and TRPC6 act inactive.
Screening CC(C)(C)c1ccc(S(=O)(=O)N2CCN(C3CCCC3)CC2)cc1 returned TRPC4 potent inactive, Kir21 block 0.39, TRPC4 block inactive, TRPC6 inhibitor inactive, TRPC4 act inactive and TRPC6 act inactive.
`COc1ccc(C2CC(=O)c3ccccc3O2)cc1` (stereo unspecified) gave TRPC4 potent inactive, Kir21 block 0.02, TRPC4 block inactive, TRPC6 inhibitor inactive, TRPC4 act inactive and TRPC6 act inactive.
OC(CCN1CCCCC1)(c1ccccc1)C1CCCCC1 (stereo unspecified) was read as TRPC4 potent inactive, Kir21 block -2.88, TRPC4 block inactive, TRPC6 inhibitor -5.18*, TRPC4 act inactive, TRPC6 act inactive, HEK293 MPD ctr-2 208.5%*, HEK293 MPD ctr 2-2 80.0%*, TRPC4 ctr mod 42.0%*, TRPC4 ctr inh 2 inactive and TRPC6 inh conf 78.5%*.
